pIC50: −log10 of the molar value. Converted amounts (≈) assume the structure as drawn. “And” between values parts separate entries of the source, which are not always exact repeats. Equal entries are not always repeated.
How the values were obtained:
Ferriprotoporphyrin IX [1] = test: Inhibitory concentration against ferriprotoporphyrin in biomineralisation assay (FBIT); format: functional, Plasmodium falciparum
Outline: (§1)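 Heme biomineralization (FBIT): haemin chloride (0.5 mg/mL stock in DMSO), 0.5 M sodium acetate pH 4.4 and compound solution (10 mg/mL stock) were added in that order, final pH 5–5.2, and incubated at 37 °C for 18–24 h. After centrifugation, the pellet was washed with DMSO and the β-haematin dissolved in 0.1 M NaOH; absorbance read at 405 nm. % inhibition calculated against the solvent control.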

Ferriprotoporphyrin IX [2] = test: In vitro inhibitory concentration against ferriprotoporphyrin in biomineralisation assay (FBIT); format: functional, Plasmodium falciparum; outline: as §1
Ferriprotoporphyrin IX [3] = test: Inhibitory concentration against ferriprotoporphyrin in biomineralisation assay (FBIT); Not active; format: functional, Plasmodium falciparum; outline: as §1
Plasmodium falciparum [4] = test: In vitro inhibitory concentration against Plasmodium falciparum F32; format: functional, organism-based
Outline: (§2)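 P. falciparum F32-Tanzania (chloroquine-sensitive) cultured per Trager-Jensen in glucose-enriched RPMI 1640 with 10% human serum, 37 °C, candle jar. Human O+ red cells at 5% haematocrit, 1% parasitaemia. After 24 h, medium replaced with drug-containing medium (final DMSO ≤0.1%) and incubated a further 48 h. Parasitaemia counted on blood smears; IC50 read graphically from % inhibition vs concentration. Triplicate. Index = IC50 chloroquine/IC50 compound ×100.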

Ferriprotoporphyrin IX [5] = test: In vitro inhibitory concentration against ferriprotoporphyrin in biomineralisation assay (FBIT); Not active; format: functional, Plasmodium falciparum; outline: as §1
Plasmodium falciparum [6] = test: Antiplasmodial potency relative to chloroquine; format: functional; outline: as §2
Ferriprotoporphyrin IX [7] = test: Antiplasmodial potency relative to chloroquine in ferriprotoporphyrin biomineralisation assay; format: functional; details: Plasmodium falciparum
Ferriprotoporphyrin IX [8] = test: Inhibitory concentration against ferriprotoporphyrin in biomineralisation (FBIT); format: functional, Plasmodium falciparum; outline: as §1

Row | IC50 (Plasmodium falciparum [4]) | SMILES | Index (Plasmodium falciparum [6]) [%] | further results
1 | – | CCN(CC)CCCC(C)Nc1ccnc2cc(Cl)ccc12 (stereo unspecified) [CHLOROQUINE] | – | IC50 (Ferriprotoporphyrin IX [1]): 8.5 µg/mL (≈ 26.6 µM); pIC50 (Ferriprotoporphyrin IX [2]): 4.55
2 | 1 µg/mL and 3.6 µM | OC1(Cc2ccccc2)c2ccccc2C2=NCCCN21 (stereo unspecified) | 1.1 | IC50 (Ferriprotoporphyrin IX [3]): Not Active; IC50 (Ferriprotoporphyrin IX [5]): Not Active
3 | > 100 µg/mL and > 100 µM | O=c1[nH]nc(Cc2ccccc2)c2ccccc12 | <0.1 | –
4 | 32 µg/mL and 104 µM | COc1ccc(CC2(O)c3ccccc3C3=NCCCN32)cc1OC (stereo unspecified) | <0.1 | –
5 | > 100 µg/mL and > 100 µM | O=C(Cc1ccc2c(c1)OCO2)c1ccccc1C(=O)N1CCCCC1 | <0.1 | –
6 | 2.5 µg/mL and 9.5 µM | OC1(Cc2ccccc2)c2ccccc2C2=NCCN21 (stereo unspecified) | 0.4 | –
7 | > 100 µg/mL and > 100 µM | COc1cc(Cc2nnc(O)c3ccccc23)cc(OC)c1OC | <0.01 | –
8 | 1 µg/mL and 3.8 µM | COc1ccc(Cc2nnc(O)c3ccccc23)cc1 | 1.1 | IC50 (Ferriprotoporphyrin IX [1]): 1530 µg/mL (≈ 5750 µM); Index (Ferriprotoporphyrin IX [7]): 0.5%; pIC50 (Ferriprotoporphyrin IX [2]): 2.24
9 | 32 µg/mL and 84 µM | COc1ccc(C(=O)C(=O)c2ccccc2C(=O)N2CCCCC2)cc1OC | <0.1 | –
10 | 32 µg/mL and > 100 µM | COc1cc(Cc2nn(C)c(=O)c3ccccc23)cc(OC)c1OC | <0.1 | –
11 | 1 µg/mL and 3.6 µM | COc1ccc(Cc2nn(C)c(=O)c3ccccc23)cc1 | 1.1 | IC50 (Ferriprotoporphyrin IX [3]): Not Active; IC50 (Ferriprotoporphyrin IX [5]): Not Active
12 | 6 µg/mL and 22 µM | Oc1nnc(Cc2ccc(Cl)cc2)c2ccccc12 | 0.18 | –
13 | 16 µg/mL and 53 µM | COc1ccc(CCc2cc(O)cc(OC)c2C(=O)O)cc1 [ISONOTHOLAENIC ACID] | <0.1 | –
14 | 100 µg/mL and > 100 µM | COc1cc(CC(=O)c2ccccc2C(=O)N2CCCCC2)cc(OC)c1OC | <0.1 | –
15 | 8.5 µg/mL and 20.7 µM | O=C(C(=O)c1ccccc1C(=O)N1CCCCC1)c1ccc2c(c1)OCO2 | 0.2 | –
16 | 0.022 µg/mL and 70 nM | COc1cc(CC2(O)c3ccccc3C3=NCCN32)cc(OC)c1OC (stereo unspecified) | 57 | IC50 (Ferriprotoporphyrin IX [1]): 590 µg/mL (≈ 1660 µM); Index (Ferriprotoporphyrin IX [7]): 1.6%; pIC50 (Ferriprotoporphyrin IX [2]): 2.76
17 | 2.3 µg/mL and 7.5 µM | COc1ccc(CC2(O)c3ccccc3C3=NCCCN32)cc1 (stereo unspecified) | 0.5 | –
18 | 26 µg/mL and 84 µM | COc1ccc(Cc2nn(C)c(=O)c3ccccc23)cc1OC | <0.1 | –
19 | 4.9 µg/mL and 9.3 µM | COc1ccc(CC2(O)c3ccccc3C3=NCCN32)cc1OC (stereo unspecified) | 0.4 | –

Row | IC50 (Plasmodium falciparum [4]) | SMILES | Index (Plasmodium falciparum [6]) [%] | further results
20 | 6 µg/mL and 16.3 µM | COc1ccc(CCc2cc(O)cc(OC)c2C(=O)N2CCCCC2)cc1 | 0.25 | –
21 | 36 µg/mL and 98 µM | COc1ccc(CC(=O)c2ccccc2C(=O)N2CCCCC2)cc1OC | <0.1 | –
22 | 3.6 µg/mL and 11.5 µM | OC1(Cc2ccc(Cl)cc2)c2ccccc2C2=NCCCN21 (stereo unspecified) | 0.3 | –
23 | – | C=C[C@H]1CN2CC[C@H]1C[C@H]2[C@H](O)c1ccnc2ccc(OC)cc12 [QUININE] | – | Index (Ferriprotoporphyrin IX [7]): 11%; IC50 (Ferriprotoporphyrin IX [8]): 80 µg/mL (≈ 247 µM); pIC50 (Ferriprotoporphyrin IX [2]): 3.60
24 | 12 µg/mL and 33.8 µM | O=C(C(=O)c1ccccc1C(=O)N1CCCCC1)c1ccc(Cl)cc1 | 0.12 | –
25 | 0.036 µg/mL and 110 nM | OC1(Cc2ccc(Cl)cc2)c2ccccc2C2=NCCN21 (stereo unspecified) | 36 | IC50 (Ferriprotoporphyrin IX [3]): Not Active; IC50 (Ferriprotoporphyrin IX [5]): Not Active
26 | > 100 µg/mL and > 100 µM | COc1ccc(CC(=O)c2ccccc2C(=O)N2CCCCC2)cc1 | <0.1 | –
27 | 95 µg/mL and > 100 µM | COc1ccc(Cc2nnc(O)c3ccccc23)cc1OC | <0.1 | –
28 | 15 µg/mL and 52.8 µM | Cn1nc(Cc2ccc(Cl)cc2)c2ccccc2c1=O | <0.1 | –
29 | 5.2 µg/mL and 16.1 µM | COc1cc(CC2(O)c3ccccc3C3=NCCCN32)cc(OC)c1OC (stereo unspecified) | 0.2 | –
30 | 30 µg/mL and 82 µM | COc1cc(C(=O)C(=O)c2ccccc2C(=O)N2CCCCC2)cc(OC)c1OC | <0.1 | –
31 | 5 µg/mL and 20 µM | Cn1nc(Cc2ccccc2)c2ccccc2c1=O | 0.2 | –
32 | 3.8 µg/mL and 11 µM | Cn1nc(Cc2ccc3c(c2)OCO3)c2ccccc2c1=O | 0.4 | –
33 | 17 µg/mL and 48 µM | COc1ccc(C(=O)C(=O)c2ccccc2C(=O)N2CCCCC2)cc1 | <0.1 | –
34 | 0.017 µg/mL and 40 nM | COc1ccc(CC2(O)c3ccccc3C3=NCCN32)cc1 (stereo unspecified) | 100 | IC50 (Ferriprotoporphyrin IX [3]): Not Active; IC50 (Ferriprotoporphyrin IX [5]): Not Active
35 | 38 µg/mL and 104 µM | OC1(Cc2ccc3c(c2)OCO3)c2ccccc2C2=NCCCN21 (stereo unspecified) | <0.1 | –
36 | > 100 µg/mL and > 100 µM | Oc1nnc(Cc2ccc3c(c2)OCO3)c2ccccc12 | <0.01 | –
37 | 0.067 µg/mL and 190 nM | OC1(Cc2ccc3c(c2)OCO3)c2ccccc2C2=NCCN21 (stereo unspecified) | 21 | –
38 | 12 µg/mL and 35 µM | O=C(Cc1ccc(Cl)cc1)c1ccccc1C(=O)N1CCCCC1 | 0.11 | –
